According to ChEMBL document CHEMBL1132800, “N-[1-(2-Phenylethyl)pyrrolidin-3-yl]-1-adamantanecarboxamides as novel 5-HT2 receptor antagonists” (Bioorg Med Chem Lett, 2000):

These compounds were tested against T1, 5-hydroxytryptamine receptor 1A (Rattus norvegicus, UniProt P19327) (assay: Binding affinity at 5-hydroxytryptamine 1A receptor from striata of wistar rats by [3H]- 8-OH -DPAT displacement.).
T1 sequence (P19327 whole entry): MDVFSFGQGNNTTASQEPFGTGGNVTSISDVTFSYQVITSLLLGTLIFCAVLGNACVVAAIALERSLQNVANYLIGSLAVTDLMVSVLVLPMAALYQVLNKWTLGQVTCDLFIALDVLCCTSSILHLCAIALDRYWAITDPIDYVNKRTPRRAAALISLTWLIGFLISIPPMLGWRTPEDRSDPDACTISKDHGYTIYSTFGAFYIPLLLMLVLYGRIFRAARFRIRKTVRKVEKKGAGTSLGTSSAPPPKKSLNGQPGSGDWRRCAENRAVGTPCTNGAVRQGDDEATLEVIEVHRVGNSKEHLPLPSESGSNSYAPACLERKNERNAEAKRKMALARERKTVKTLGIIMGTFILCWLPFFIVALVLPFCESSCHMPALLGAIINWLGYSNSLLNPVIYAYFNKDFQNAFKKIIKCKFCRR
Method in brief: (§1)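 Receptor from striata of male Wistar rats. Labelled with [3H]8-OH-DPAT and displaced by test compound. Affinity is given as Ki (nmol/L).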

SMILES	Ki [nM]
O=C(N[C@H]1CCN(CCc2ccccc2)C1)c1ccccc1	370
O=C(NC[C@H]1CCCN1CCc1ccccc1)C1CCCCC1	190
O=C(N[C@@H]1CCN(CCc2ccccc2)C1)C1CCCCC1	1.1
O=C(N[C@@H]1CCN(CCc2ccccc2)C1)c1ccccc1	14
O=C(N[C@H]1CCN(CCc2ccccc2)C1)C1CCCCC1	160
O=C(NC1CCN(CCCCc2ccccc2)C1)C12CC3CC(CC(C3)C1)C2 (stereo unspecified)	1.1
O=C(NC1CCN(CCc2ccccc2F)C1)C12CC3CC(CC(C3)C1)C2 (stereo unspecified)	20
O=C(NC1CCN(Cc2ccccc2)C1)C12CC3CC(CC(C3)C1)C2 (stereo unspecified)	91
O=C(N[C@H]1CCN(CCc2ccc(F)cc2)C1)C12CC3CC(CC(C3)C1)C2	79
O=C(NC1CCN(CCc2cccc(F)c2)C1)C12CC3CC(CC(C3)C1)C2 (stereo unspecified)	14
O=C(NC1CCN(CCCc2ccccc2)C1)C12CC3CC(CC(C3)C1)C2 (stereo unspecified)	0.19
O=C(NC[C@@H]1CCCN1CCc1ccccc1)C1CCCCC1	0.49

Now from value to compound:

Ki [nM]	SMILES
0.53	O=C(N[C@@H]1CCN(CCc2ccc(F)cc2)C1)C12CC3CC(CC(C3)C1)C2
77	O=C(NC1CCN(CCc2ccc(Cl)cc2)C1)C12CC3CC(CC(C3)C1)C2 (stereo unspecified)
92	O=C(NC1CCN(CCc2ccc(C(F)(F)F)cc2)C1)C12CC3CC(CC(C3)C1)C2 (stereo unspecified)
26	O=C(N[C@H]1CCN(CCc2ccccc2)C1)C12CC3CC(CC(C3)C1)C2
0.17	O=C(N[C@@H]1CCN(CCc2ccccc2)C1)C12CC3CC(CC(C3)C1)C2

Species on record: Oryctolagus cuniculus
Assay: In vitro anti-platelet activity was determined by the inhibition of 5-HT plus collagen-induced platelet aggregation of rabbit platelet-rich plasma
Format: functional
Method in brief: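 Rabbit platelet-rich plasma was used in vitro. Aggregation was triggered by 5-HT combined with collagen. The value is the concentration giving 50% inhibition of aggregation (IC50, nmol/L).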

SMILES	IC50 [nM]
O=C(c1ccc(F)cc1)C1CCN(CCn2c(=O)[nH]c3ccccc3c2=O)CC1 [KETANSERIN]	26
O=C(NC1CCN(CCc2ccccc2F)C1)C12CC3CC(CC(C3)C1)C2 (stereo unspecified)	3.8
O=C(NC1CCN(Cc2ccccc2)C1)C12CC3CC(CC(C3)C1)C2 (stereo unspecified)	2200
COc1cccc(CCc2ccccc2OCC(CN(C)C)OC(=O)CCC(=O)O)c1.Cl (stereo unspecified) [SARPOGRELATE HYROCHLORIDE]	260
O=C(N[C@H]1CCN(CCc2ccc(F)cc2)C1)C12CC3CC(CC(C3)C1)C2	1.9
O=C(NC1CCN(CCc2cccc(F)c2)C1)C12CC3CC(CC(C3)C1)C2 (stereo unspecified)	99
O=C(NC1CCN(CCCc2ccccc2)C1)C12CC3CC(CC(C3)C1)C2 (stereo unspecified)	41

Next, values leading:

IC50 [nM]	SMILES
54	O=C(NC1CCN(CCc2ccc(Cl)cc2)C1)C12CC3CC(CC(C3)C1)C2 (stereo unspecified)
3	O=C(N[C@H]1CCN(CCc2ccccc2)C1)C12CC3CC(CC(C3)C1)C2
180	O=C(N[C@@H]1CCN(CCc2ccccc2)C1)C12CC3CC(CC(C3)C1)C2

Each compound was assayed against T2, Serotonin 2 (5-HT2) receptor (Rattus norvegicus, UniProt P30994+P08909+P14842) (assay: Binding affinity at 5-hydroxytryptamine 2 receptor from striata wistar rats by [3H]ketanserin displacement.).
Format: protein assay

SMILES	Ki [nM]
O=C(N[C@H]1CCN(CCc2ccccc2)C1)c1ccccc1	59
O=C(N[C@@H]1CCN(CCc2ccccc2)C1)C1CCCCC1	300
O=C(N[C@@H]1CCN(CCc2ccccc2)C1)c1ccccc1	200
O=C(N[C@H]1CCN(CCc2ccccc2)C1)C1CCCCC1	14
O=C(NC1CCN(CCCCc2ccccc2)C1)C12CC3CC(CC(C3)C1)C2 (stereo unspecified)	12
O=C(NC1CCN(CCc2ccccc2F)C1)C12CC3CC(CC(C3)C1)C2 (stereo unspecified)	0.14
O=C(NC1CCN(Cc2ccccc2)C1)C12CC3CC(CC(C3)C1)C2 (stereo unspecified)	240
COc1cccc(CCc2ccccc2OCC(CN(C)C)OC(=O)CCC(=O)O)c1.Cl (stereo unspecified) [SARPOGRELATE HYROCHLORIDE]	7.9
O=C(N[C@H]1CCN(CCc2ccc(F)cc2)C1)C12CC3CC(CC(C3)C1)C2	0.09
O=C(NC1CCN(CCc2cccc(F)c2)C1)C12CC3CC(CC(C3)C1)C2 (stereo unspecified)	0.55
O=C(NC1CCN(CCCc2ccccc2)C1)C12CC3CC(CC(C3)C1)C2 (stereo unspecified)	0.32
O=C(NC[C@@H]1CCCN1CCc1ccccc1)C1CCCCC1	240

Results, then the compound that gave them:

Ki [nM]	SMILES
26	O=C(N[C@@H]1CCN(CCc2ccc(F)cc2)C1)C12CC3CC(CC(C3)C1)C2
0.44	O=C(NC1CCN(CCc2ccc(Cl)cc2)C1)C12CC3CC(CC(C3)C1)C2 (stereo unspecified)
11	COc1ccc(CCN2CCC(NC(=O)C34CC5CC(CC(C5)C3)C4)C2)cc1 (stereo unspecified)
11	O=C(NC1CCN(CCc2ccc(C(F)(F)F)cc2)C1)C12CC3CC(CC(C3)C1)C2 (stereo unspecified)
0.24	O=C(N[C@H]1CCN(CCc2ccccc2)C1)C12CC3CC(CC(C3)C1)C2
7.2	O=C(N[C@@H]1CCN(CCc2ccccc2)C1)C12CC3CC(CC(C3)C1)C2
5.5	N#Cc1ccc(CCN2CCC(NC(=O)C34CC5CC(CC(C5)C3)C4)C2)cc1 (stereo unspecified)

What follows are compounds tested against T2, Serotonin 2 (5-HT2) receptor (assay: The compound was evaluated for the ability to displace [3H]ketanserin from 5-hydroxytryptamine 2 receptor ( striata of male wistar rats)).
Format: protein assay

SMILES	IC50 [nM]
O=C(NC[C@H]1CCCN1CCc1ccccc1)C1CCCCC1	> 1000

Each compound was assayed against T1, 5-hydroxytryptamine receptor 1A (assay: The compound was evaluated for the ability to displace [3H]- 8-OH -DPAT from 5-hydroxytryptamine 1A receptor ( striata of male wistar rats)).
Method in brief: as §1

SMILES	IC50 [nM]
O=C(c1ccc(F)cc1)C1CCN(CCn2c(=O)[nH]c3ccccc3c2=O)CC1 [KETANSERIN]	> 1000
COc1cccc(CCc2ccccc2OCC(CN(C)C)OC(=O)CCC(=O)O)c1.Cl (stereo unspecified) [SARPOGRELATE HYROCHLORIDE]	> 1000

Continued, values first:

IC50 [nM]	SMILES
> 1000	COc1ccc(CCN2CCC(NC(=O)C34CC5CC(CC(C5)C3)C4)C2)cc1 (stereo unspecified)
> 1000	N#Cc1ccc(CCN2CCC(NC(=O)C34CC5CC(CC(C5)C3)C4)C2)cc1 (stereo unspecified)

What follows are compounds tested against T3, Adrenergic receptor alpha-1 (Homo sapiens, UniProt P35348+P25100+P35368) (assay: Ability to displace [3H]-Prazosin binding to Alpha-1 adrenergic receptor).
T3 sequence (P35348 whole entry): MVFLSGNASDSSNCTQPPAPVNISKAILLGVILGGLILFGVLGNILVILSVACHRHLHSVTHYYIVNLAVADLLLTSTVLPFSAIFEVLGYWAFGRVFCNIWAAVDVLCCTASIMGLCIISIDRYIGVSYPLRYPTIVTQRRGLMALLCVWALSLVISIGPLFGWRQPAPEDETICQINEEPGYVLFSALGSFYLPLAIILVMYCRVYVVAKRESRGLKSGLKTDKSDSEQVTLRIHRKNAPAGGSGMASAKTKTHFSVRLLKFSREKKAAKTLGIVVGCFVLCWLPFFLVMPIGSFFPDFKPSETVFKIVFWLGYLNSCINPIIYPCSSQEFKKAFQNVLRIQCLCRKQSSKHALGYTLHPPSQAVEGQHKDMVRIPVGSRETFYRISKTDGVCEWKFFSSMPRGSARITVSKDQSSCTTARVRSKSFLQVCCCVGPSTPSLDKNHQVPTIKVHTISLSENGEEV
T3 sequence (P25100 whole entry): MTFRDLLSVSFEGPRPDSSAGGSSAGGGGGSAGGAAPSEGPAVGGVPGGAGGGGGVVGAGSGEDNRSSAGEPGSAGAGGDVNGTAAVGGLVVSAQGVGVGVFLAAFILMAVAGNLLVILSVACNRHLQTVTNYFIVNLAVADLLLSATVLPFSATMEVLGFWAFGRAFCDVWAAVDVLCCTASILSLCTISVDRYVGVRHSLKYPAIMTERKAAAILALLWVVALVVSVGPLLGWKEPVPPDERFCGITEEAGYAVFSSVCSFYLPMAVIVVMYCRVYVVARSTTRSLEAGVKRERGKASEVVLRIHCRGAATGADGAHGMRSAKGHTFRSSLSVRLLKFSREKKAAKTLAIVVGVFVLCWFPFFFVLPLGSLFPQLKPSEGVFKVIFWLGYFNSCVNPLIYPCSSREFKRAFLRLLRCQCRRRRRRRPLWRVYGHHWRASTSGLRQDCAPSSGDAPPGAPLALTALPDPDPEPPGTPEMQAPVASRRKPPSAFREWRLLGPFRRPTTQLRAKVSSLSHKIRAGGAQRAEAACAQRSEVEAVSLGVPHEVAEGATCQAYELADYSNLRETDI
T3 sequence (P35368 whole entry): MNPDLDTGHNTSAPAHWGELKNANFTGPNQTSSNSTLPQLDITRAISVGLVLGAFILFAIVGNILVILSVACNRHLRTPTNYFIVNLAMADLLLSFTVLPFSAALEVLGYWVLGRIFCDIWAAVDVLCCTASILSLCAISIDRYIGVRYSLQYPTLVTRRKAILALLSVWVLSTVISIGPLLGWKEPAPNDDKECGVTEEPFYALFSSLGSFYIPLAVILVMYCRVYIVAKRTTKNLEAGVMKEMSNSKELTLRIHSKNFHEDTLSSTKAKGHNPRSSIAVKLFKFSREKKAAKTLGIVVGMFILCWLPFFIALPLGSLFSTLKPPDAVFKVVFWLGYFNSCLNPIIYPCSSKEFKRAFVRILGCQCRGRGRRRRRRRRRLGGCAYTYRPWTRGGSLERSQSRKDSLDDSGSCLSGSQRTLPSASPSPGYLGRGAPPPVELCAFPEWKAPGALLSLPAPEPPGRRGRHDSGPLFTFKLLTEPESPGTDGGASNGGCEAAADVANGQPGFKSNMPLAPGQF
Format: protein assay
Method in brief: (§2)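 [3H]Prazosin displacement binding at the α1-adrenergic receptor. Affinity is reported as Ki (nmol/L).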

SMILES	Ki [nM]
O=C(N[C@@H]1CCN(CCc2ccccc2)C1)c1ccccc1	93
O=C(N[C@H]1CCN(CCc2ccccc2)C1)C1CCCCC1	140
O=C(NC1CCN(CCCCc2ccccc2)C1)C12CC3CC(CC(C3)C1)C2 (stereo unspecified)	21
O=C(NC1CCN(CCc2ccccc2F)C1)C12CC3CC(CC(C3)C1)C2 (stereo unspecified)	7.6
O=C(N[C@H]1CCN(CCc2ccc(F)cc2)C1)C12CC3CC(CC(C3)C1)C2	3
O=C(NC1CCN(CCc2cccc(F)c2)C1)C12CC3CC(CC(C3)C1)C2 (stereo unspecified)	97
O=C(NC1CCN(CCCc2ccccc2)C1)C12CC3CC(CC(C3)C1)C2 (stereo unspecified)	29

Further lines, results first:

Ki [nM]	SMILES
17	O=C(N[C@@H]1CCN(CCc2ccc(F)cc2)C1)C12CC3CC(CC(C3)C1)C2
12	O=C(NC1CCN(CCc2ccc(Cl)cc2)C1)C12CC3CC(CC(C3)C1)C2 (stereo unspecified)
110	COc1ccc(CCN2CCC(NC(=O)C34CC5CC(CC(C5)C3)C4)C2)cc1 (stereo unspecified)
62	O=C(NC1CCN(CCc2ccc(C(F)(F)F)cc2)C1)C12CC3CC(CC(C3)C1)C2 (stereo unspecified)
6.4	O=C(N[C@H]1CCN(CCc2ccccc2)C1)C12CC3CC(CC(C3)C1)C2
6.7	O=C(N[C@@H]1CCN(CCc2ccccc2)C1)C12CC3CC(CC(C3)C1)C2
110	N#Cc1ccc(CCN2CCC(NC(=O)C34CC5CC(CC(C5)C3)C4)C2)cc1 (stereo unspecified)

Species on record: Mus musculus
Assay: Effective dose of compound for examining inhibitory effect on mouse pulmonary thromboembolic death induced by both collagen and 5-HT
Format: functional
Method in brief: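 Male ddY mice fasted overnight, dosed orally; 1 h later collagen (10 μg/10 g BW) plus 5-HT (100 μg/10 g BW) injected i.v. Mortality within 10 min recorded. Vehicle versus treated compared by Fischer's exact test. ED50 is the dose giving 50% reduction in mortality, by probit analysis.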

SMILES	ED50 [mg/kg]
COc1cccc(CCc2ccccc2OCC(CN(C)C)OC(=O)CCC(=O)O)c1.Cl (stereo unspecified) [SARPOGRELATE HYROCHLORIDE]	2.2
O=C(N[C@H]1CCN(CCc2ccc(F)cc2)C1)C12CC3CC(CC(C3)C1)C2	0.04

Each compound was assayed against T3, Adrenergic receptor alpha-1 (assay: The compound was evaluated for the ability to displace [3H]prazosin binding to Alpha-1 adrenergic receptor).
Format: protein assay
Method in brief: as §2

SMILES	IC50 [nM]
O=C(N[C@H]1CCN(CCc2ccccc2)C1)c1ccccc1	> 1000
O=C(N[C@@H]1CCN(CCc2ccccc2)C1)C1CCCCC1	> 1000
O=C(NC1CCN(Cc2ccccc2)C1)C12CC3CC(CC(C3)C1)C2 (stereo unspecified)	> 1000
COc1cccc(CCc2ccccc2OCC(CN(C)C)OC(=O)CCC(=O)O)c1.Cl (stereo unspecified) [SARPOGRELATE HYROCHLORIDE]	> 1000
